From ChEMBL document CHEMBL1130380, “Studies on selection blockers. 5. Design, synthesis, and biological profile of sialyl Lewis x mimetics based on modified serine-glutamic acid dipeptides” (J Med Chem, 1997) come the findings set out here.

Test [1] deals with T1, L-selectin (Mus musculus, UniProt P18337).
T1 sequence (P18337 whole entry): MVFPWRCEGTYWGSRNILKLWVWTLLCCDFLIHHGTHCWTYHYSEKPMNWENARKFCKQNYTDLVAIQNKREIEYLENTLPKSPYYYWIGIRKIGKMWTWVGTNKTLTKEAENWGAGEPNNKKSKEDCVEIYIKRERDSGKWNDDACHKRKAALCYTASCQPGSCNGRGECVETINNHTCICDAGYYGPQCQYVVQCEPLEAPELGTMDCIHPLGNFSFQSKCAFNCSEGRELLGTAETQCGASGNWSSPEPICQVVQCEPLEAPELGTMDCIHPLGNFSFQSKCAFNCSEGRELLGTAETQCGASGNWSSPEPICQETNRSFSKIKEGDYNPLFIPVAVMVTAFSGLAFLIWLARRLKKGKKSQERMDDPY
The test can be described thus: Blocking activity using seletin-IgG chimeras in a Selectin L competitive binding assay. The gist of the method:
(§1)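 Selectin-Ig fusion protein is premixed for 30 min at room temperature with biotin-anti-human IgG (Fc) and streptavidin-alkaline phosphatase (each 1:500 in 1% BSA-PBS). The complex is preincubated 30 min with test compound (final 100, 25, 6.25, 1.56 µM; 10 mM water stock). It is then bound 45 min at 37 °C to wells coated with sLex-pentaceramide and blocked with 5% BSA. Read-out is p-nitrophenylphosphate absorbance, expressed as % binding versus controls.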

Test [2] deals with T2, P-selectin (Mus musculus, UniProt Q01102).
T2 sequence (Q01102 whole entry): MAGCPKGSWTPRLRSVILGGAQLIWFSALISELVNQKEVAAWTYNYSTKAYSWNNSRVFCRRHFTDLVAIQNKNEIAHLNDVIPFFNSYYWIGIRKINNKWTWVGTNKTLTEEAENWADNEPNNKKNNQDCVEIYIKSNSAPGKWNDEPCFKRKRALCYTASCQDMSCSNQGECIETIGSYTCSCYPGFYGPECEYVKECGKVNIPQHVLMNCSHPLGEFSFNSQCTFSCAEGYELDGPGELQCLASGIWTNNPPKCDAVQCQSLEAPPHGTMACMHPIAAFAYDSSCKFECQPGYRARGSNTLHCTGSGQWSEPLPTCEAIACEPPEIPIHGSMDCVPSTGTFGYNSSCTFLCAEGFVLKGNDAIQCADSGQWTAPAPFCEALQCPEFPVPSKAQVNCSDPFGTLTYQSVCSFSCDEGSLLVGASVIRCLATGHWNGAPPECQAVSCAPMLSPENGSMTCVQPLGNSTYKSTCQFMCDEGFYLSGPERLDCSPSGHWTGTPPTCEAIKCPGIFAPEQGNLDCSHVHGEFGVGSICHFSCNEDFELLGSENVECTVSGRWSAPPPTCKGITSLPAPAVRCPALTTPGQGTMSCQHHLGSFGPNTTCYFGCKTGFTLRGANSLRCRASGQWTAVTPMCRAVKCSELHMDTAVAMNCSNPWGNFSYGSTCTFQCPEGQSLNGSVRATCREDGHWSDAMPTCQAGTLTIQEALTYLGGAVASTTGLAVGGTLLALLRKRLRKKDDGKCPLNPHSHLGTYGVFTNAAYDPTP
Description: Blocking activity using seletin-IgG chimeras in a Selectin P competitive binding assay. The gist of the method:
as §1

Test [3] has as its target T3, E-selectin (Mus musculus, UniProt Q00690).
T3 sequence (Q00690 whole entry): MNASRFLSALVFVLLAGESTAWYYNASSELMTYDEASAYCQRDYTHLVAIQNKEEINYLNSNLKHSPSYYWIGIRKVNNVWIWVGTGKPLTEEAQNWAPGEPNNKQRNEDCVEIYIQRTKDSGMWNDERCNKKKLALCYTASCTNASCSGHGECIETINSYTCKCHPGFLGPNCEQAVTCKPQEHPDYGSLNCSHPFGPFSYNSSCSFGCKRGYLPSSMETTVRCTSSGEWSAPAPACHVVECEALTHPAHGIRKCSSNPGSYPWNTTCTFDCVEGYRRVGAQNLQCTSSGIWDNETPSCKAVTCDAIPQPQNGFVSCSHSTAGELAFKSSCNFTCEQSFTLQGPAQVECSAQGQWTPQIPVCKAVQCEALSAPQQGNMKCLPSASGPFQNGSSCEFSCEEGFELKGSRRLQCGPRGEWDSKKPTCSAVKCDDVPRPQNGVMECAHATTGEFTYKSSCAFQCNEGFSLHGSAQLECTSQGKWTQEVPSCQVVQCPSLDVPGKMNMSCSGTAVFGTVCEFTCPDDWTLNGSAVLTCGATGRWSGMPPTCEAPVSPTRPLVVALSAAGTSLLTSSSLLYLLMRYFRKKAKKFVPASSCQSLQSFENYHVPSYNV
The test can be described thus: In vitro inhibitory activity against Selectin E-sialyl Lewis X (sLex) binding. The gist of the method:
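sLex-pentaceramide (100 pmol/well) dried onto wells, blocked with 5% BSA-PBS 1 h RT. E-selectin-Ig fusion premixed 30 min RT with biotin-anti-human IgG(Fc)/streptavidin-alkaline phosphatase. Compounds (water stock 10 mM; final 100, 25, 6.25, 1.56 µM) preincubated with complex 30 min RT, then added to wells 45 min at 37 °C. Read-out: p-nitrophenylphosphate in diethanolamine pH 9.8; % binding versus no-compound control, background without selectin-Ig.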

Test [4] concerns the target T1, L-selectin. The test can be described thus: Blocking activity using selectin-IgG chimeras in a Selectin L competitive binding assay. The gist of the method: as §1
The target of test [5] is T2, P-selectin. The test can be described thus: Blocking activity using selectin-IgG chimeras in a Selectin P competitive binding assay. In a few lines:
as §1

Usually IC50 stands for the point on the concentration scale where inhibition reaches its midpoint. A lower IC50 goes with inhibition by little substance. As for `CCCCCCCCCCCCCCC(CCCCCCCCCCCCCC)CO[C@@H]1O[C@H](CO)[C@@H](O[C@@H]2O[C@H](CO)[C@H](O)[C@H](OS(=O)(=O)O)[C@H]2O)[C@H](O[C@@H]2O[C@@H](C)[C@@H](O)[C@@H](O)[C@@H]2O)[C@H]1O`, the IC50 in test [1] is 30 µM; in test [2] it was 100 µM; in test [3], 280 µM.
For the compound `CCCCCCCCCCCCCCC(CCCCCCCCCCCCCC)C(=O)N[C@H](CO[C@@H]1O[C@@H](C)[C@@H](O)[C@H](O)[C@@H]1O)C(=O)N[C@H](CCC(=O)O)C(=O)NC`, the values for the IC50 in test [3], in test [4] and in test [5] were greater than 1000 µM, 39 µM and 1.9 µM, respectively.
Consider `CCCCCCCCCCCCCCC(CCCCCCCCCCCCCC)C(=O)N[C@@H](CO[C@@H]1O[C@@H](C)[C@@H](O)[C@H](O)[C@@H]1O)C(=O)N[C@H](CCC(=O)O)C(=O)NC`, for which the IC50 in test [1] is 9.4 µM; in test [2], 0.7 µM; in test [3] it was 5.5 µM.
As for `CC(=O)N[C@H]1[C@H]([C@H](O)[C@H](O)CO)O[C@@](O[C@H]2[C@@H](O)[C@@H](CO)O[C@@H](O[C@@H]([C@H](O[C@@H]3O[C@@H](C)[C@@H](O)[C@@H](O)[C@@H]3O)[C@H](C=O)NC(C)=O)[C@H](O)CO)[C@@H]2O)(C(=O)O)C[C@@H]1O` [SIALYL LEWIS X], the IC50 in test [1] was greater than 1000 µM; in test [2] it was greater than 1000 µM; in test [3] it was 600 µM.
Turning to `CCCCCCCCCCCCCCC(CCCCCCCCCCCCCC)C(=O)N[C@H](CO[C@@H]1O[C@@H](C)[C@@H](O)[C@H](O)[C@@H]1O)C(=O)N[C@@H](CCC(=O)O)C(=O)NC`, the IC50 turned out to be 6 µM in test [1], 0.5 µM in test [2] and 13 µM in test [3].
Take `CCCCCCCCCCCCCCC(CCCCCCCCCCCCCC)C(=O)N[C@@H](CO[C@@H]1O[C@@H](C)[C@@H](O)[C@H](O)[C@@H]1O)C(=O)N[C@@H](CCC(=O)O)C(=O)NC`: the IC50 in test [1] was 18 µM; in test [2] it was 2.1 µM; in test [3] it was greater than 1000 µM.
